According to ChEMBL document CHEMBL1144450 (J Med Chem, 2005):

Assays:
[1] = Percentage of nitric oxide released by the compound when incubated in phosphate buffer solution at pH 7.4, 37 degree C for 1.5 h; assay type: functional
Summary of the method: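 The compound was incubated in PBS at pH 7.4 and 37 °C for 1.5 h. Nitric oxide was quantified as nitrite by the Griess reaction. Release is expressed as percent of a theoretical maximum of 2 mol NO per mol compound, SEM, n = 3.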

[2] = Percentage of nitric oxide released upon incubation in the presence of guinea pig serum in PBS pH 7.4, 37 degree C for 1.5 h; assay type: functional; design: concentration or dose not given beside the values
Summary of the method: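 Test compound (2.0 × 10-4 mmol) was incubated with 260 µL guinea pig serum in PBS at pH 7.4, 37 °C, for 1.5 h. Nitrite was determined by the Griess reaction. Release is given as percent of a theoretical maximum of 2 mol NO per mol compound, SEM, n = 3.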

[3] = biological target: T1, Prostaglandin G/H synthase 1 (Ovis aries, UniProt P05979); assay: In vitro inhibitory concentration against COX-1 enzyme
T1 sequence (P05979 whole entry): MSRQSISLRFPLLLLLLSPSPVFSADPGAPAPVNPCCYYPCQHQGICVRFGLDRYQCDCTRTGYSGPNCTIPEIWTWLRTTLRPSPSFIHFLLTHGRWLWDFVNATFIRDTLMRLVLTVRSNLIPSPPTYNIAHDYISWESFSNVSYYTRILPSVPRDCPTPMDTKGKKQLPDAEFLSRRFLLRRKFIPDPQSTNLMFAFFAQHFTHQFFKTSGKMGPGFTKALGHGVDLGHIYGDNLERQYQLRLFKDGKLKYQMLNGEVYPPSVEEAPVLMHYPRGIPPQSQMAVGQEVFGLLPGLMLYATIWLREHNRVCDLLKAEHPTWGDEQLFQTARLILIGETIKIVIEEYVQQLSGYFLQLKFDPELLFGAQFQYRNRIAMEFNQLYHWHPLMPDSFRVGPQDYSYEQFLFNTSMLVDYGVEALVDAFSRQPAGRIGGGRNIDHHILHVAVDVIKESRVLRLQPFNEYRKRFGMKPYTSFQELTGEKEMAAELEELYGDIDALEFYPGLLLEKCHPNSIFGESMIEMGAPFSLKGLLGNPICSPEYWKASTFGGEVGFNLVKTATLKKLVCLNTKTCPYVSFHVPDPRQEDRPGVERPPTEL

Rattus norvegicus = assay: In vivo antiinflammatory activity after 3 hr of oral administration was determined using rat carrageenan induced paw edema model; assay type: functional; conditions: read-out: ID50 (the source's name)
Summary of the method: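 Carrageenan-induced foot paw edema in rats, with the test compound and reference drugs given orally. Activity is expressed as ID50 in mg/kg.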

[4] = Percentage of nitric oxide released upon incubation in the presence of pig liver esterase in phosphate buffer solution at pH 7.4, 37 degree C for 1.5 h; assay type: functional
Summary of the method: (§1)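 Pig liver esterase was added at 2 equiv (1 mol compound : 2 mol esterase) in PBS at pH 7.4, 37 °C, 1.5 h. Nitrite from NO was measured by the Griess reaction. Release is given as percent of a theoretical 2 mol NO per mol compound, SEM, n = 3.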

[5] = Percentage of nitric oxide released by the compound when incubated in the presence of pig liver esterase in phosphate buffer solution at pH 7.4, 37 degree C for 1.5 h; assay type: functional; summary of the method: as §1

Compound	Activity [1] [%]	Activity [2] [%]	IC50 [3] [µM]	ED50 (Rattus norvegicus) [mg/kg]	Activity [4] [%]	Activity [5] [%]
[O-]/[N+](=N\O)N1CCCC1	94					
COc1ccc2c(c1)c(CC(=O)OCO/N=[N+](\[O-])N1CCCC1)c(C)n2C(=O)c1ccc(Cl)cc1	15.1	89.1	> 100	10.7	16.3	
CC(=O)Oc1ccccc1C(=O)OCO/N=[N+](\[O-])N(C)C	15.4	81.6	> 100	151	19.1	
CC(C)Cc1ccc(C(C)C(=O)O)cc1 (centres undefined) [IBUPROFEN]				67.4		
COc1ccc2c(c1)c(CC(=O)O)c(C)n2C(=O)c1ccc(Cl)cc1 [INDOMETHACIN]				4.2		
CN(C)/[N+]([O-])=N/O	95.2					
CC(C)Cc1ccc(C(C)C(=O)OCO/N=[N+](\[O-])N2CCCC2)cc1 (centres undefined)	14.9	89.2	> 100	66.8	16.3	
CC(=O)Oc1ccccc1C(=O)OCO/N=[N+](\[O-])N1CCCC1	14.8	88.9	> 100	182		18.5
CC(C)Cc1ccc(C(C)C(=O)OCO/N=[N+](\[O-])N(C)C)cc1 (centres undefined)	16.1	93.6	> 100	62.3	17.3	
COc1ccc2c(c1)c(CC(=O)OCO/N=[N+](\[O-])N(C)C)c(C)n2C(=O)c1ccc(Cl)cc1	14.3	86.3	> 100	5.9	16.9	
